ChEMBL document CHEMBL4000211, “Discovery of novel polycyclic spiro-fused carbocyclicoxindole-based anticancer agents” (Eur J Med Chem, 2017)
Activity calls are given as the source filed them. The rule behind the calls is not given here.

Assays:
A2780S [1] = test: Antiproliferative activity against human A2780S cells at 30 uM after 48 hrs by MTT assay relative to control; assay type: functional
Outline: (§1)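 Cells seeded at 3×10³/well and grown 24 h, then exposed 48 h to six final concentrations, twofold steps down from 30. MTT (5 mg/mL) was added for 2–4 h at 37 °C. Supernatant was removed, formazan dissolved in DMSO, and OD read at 570 nm. Results are given as IC50, or as percent inhibition where IC50 exceeds the top concentration. At least three runs.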

HCT-116 [2] = test: Induction of apoptosis in human HCT116 cells assessed as late apoptotic cells at 12.5 uM after 24 hrs by annexin V-FITC/propidium iodide staining-based flow cytometric method (reference value: 2.77%); assay type: functional
HCT-116 [3] = test: Cell cycle arrest in human HCT116 cells assessed as accumulation at sub G1 phase at 7.5 uM after 48 hrs by propidium iodide staining-based flow cytometric method (reference value: 0.86%); assay type: functional
HCT-116 [4] = test: Cell cycle arrest in human HCT116 cells assessed as accumulation at S phase at 7.5 uM after 24 hrs by propidium iodide staining-based flow cytometric method (reference value: 36.43%); assay type: functional
HCT-116 [5] = test: Induction of apoptosis in human HCT116 cells assessed as necrotic cells at 10 uM after 24 hrs by annexin V-FITC/propidium iodide staining-based flow cytometric method (reference value: 1.85%); assay type: functional
HCT-116 [6] = test: Cell cycle arrest in human HCT116 cells assessed as accumulation at G2 phase at 10 uM after 48 hrs by propidium iodide staining-based flow cytometric method (reference value: 31.27%); assay type: functional
HCT-116 [7] = test: Induction of apoptosis in human HCT116 cells assessed as viable cells at 10 uM after 24 hrs by annexin V-FITC/propidium iodide staining-based flow cytometric method (reference value: 93.48%); assay type: functional; settings: HCT-116, 24 h, read-out: Activity
Outline: (§2)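 HCT116 cells seeded at 1×10⁶ cells/mL in 6-well plates for 24 h, then exposed to 0, 7.5, 10 or 12.5 μM for a further 24 h or 48 h. Cells washed twice in PBS, then stained with Annexin V-FITC plus PI (100 μg/mL stock) in binding buffer (10 mM HEPES, pH 7.4, 2.5 mM CaCl₂) for 30 min at room temperature in the dark. Early and late apoptotic fractions gated by flow cytometry.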

HCT-116 [8] = test: Induction of apoptosis in human HCT116 cells assessed as necrotic cells at 12.5 uM after 24 hrs by annexin V-FITC/propidium iodide staining-based flow cytometric method (reference value: 1.85%); assay type: functional; outline: as §2
HCT-116 [9] = test: Induction of apoptosis in human HCT116 cells assessed as necrotic cells at 10 uM after 48 hrs by annexin V-FITC/propidium iodide staining-based flow cytometric method (reference value: 2.29%); assay type: functional
A2780S [10] = test: Antiproliferative activity against human A2780S cells at 3.75 uM after 48 hrs by MTT assay relative to control; assay type: functional; outline: as §1
HCT-116 [11] = test: Cell cycle arrest in human HCT116 cells assessed as accumulation at sub G1 phase at 12.5 uM after 24 hrs by propidium iodide staining-based flow cytometric method (reference value: 1.73%); assay type: functional
HCT-116 [12] = test: Induction of apoptosis in human HCT116 cells assessed as viable cells at 7.5 uM after 48 hrs by annexin V-FITC/propidium iodide staining-based flow cytometric method (reference value: 95.05%); assay type: functional; settings: HCT-116, 48 h, read-out: Activity; outline: as §2
HCT-116 [13] = test: Induction of apoptosis in human HCT116 cells assessed as viable cells at 12.5 uM after 24 hrs by annexin V-FITC/propidium iodide staining-based flow cytometric method (reference value: 93.48%); assay type: functional; settings: HCT-116, 24 h, read-out: Activity; outline: as §2
A549 = test: Antiproliferative activity against human A549 cells after 48 hrs by MTT assay; assay type: functional, cell-based; settings: A549, 48 h; outline: as §1
HCT-116 [14] = test: Induction of apoptosis in human HCT116 cells assessed as early apoptotic cells at 10 uM after 48 hrs by annexin V-FITC/propidium iodide staining-based flow cytometric method (reference value: 1.6%); assay type: functional
HCT-116 [15] = test: Induction of apoptosis in human HCT116 cells assessed as early apoptotic cells at 10 uM after 24 hrs by annexin V-FITC/propidium iodide staining-based flow cytometric method (reference value: 1.9%); assay type: functional
HCT-116 [16] = test: Induction of apoptosis in human HCT116 cells assessed as necrotic cells at 7.5 uM after 48 hrs by annexin V-FITC/propidium iodide staining-based flow cytometric method (reference value: 2.29%); assay type: functional; outline: as §2
A2780S [17] = test: Antiproliferative activity against human A2780S cells at 15 uM after 48 hrs by MTT assay relative to control; assay type: functional; outline: as §1
CT26 = test: Antiproliferative activity against mouse CT26 cells after 48 hrs by MTT assay; assay type: functional, cell-based; settings: CT26, 48 h; outline: as §1
NCI-H1299 = test: Antiproliferative activity against human NCI-H1299 cells after 48 hrs by MTT assay; assay type: functional, cell-based; settings: NCI-H1299, 48 h; outline: as §1
HCT-116 [18] = test: Induction of apoptosis in human HCT116 cells assessed as viable cells at 10 uM after 48 hrs by annexin V-FITC/propidium iodide staining-based flow cytometric method (reference value: 95.05%); assay type: functional; settings: HCT-116, 48 h, read-out: Activity; outline: as §2
HCT-116 [19] = test: Induction of apoptosis in human HCT116 cells assessed as late apoptotic cells at 10 uM after 24 hrs by annexin V-FITC/propidium iodide staining-based flow cytometric method (reference value: 2.77%); assay type: functional
HCT-116 [20] = test: Induction of apoptosis in human HCT116 cells assessed as late apoptotic cells at 7.5 uM after 24 hrs by annexin V-FITC/propidium iodide staining-based flow cytometric method (reference value: 2.77%); assay type: functional
HCT-116 [21] = test: Antiproliferative activity against human HCT116 cells after 48 hrs by MTT assay; assay type: functional, cell-based; settings: HCT-116, 48 h; outline: as §1
[22] = target: E3 ubiquitin-protein ligase Mdm2 (Homo sapiens) (UniProt Q00987); test: Inhibition of MDM2-mediated p53 degradation in human HCT116 cells assessed as increase in MDM2 levels at 7.5 to 12.5 uM after 24 hrs by Western blot method; assay type: cell-based
Sequence of E3 ubiquitin-protein ligase Mdm2 (Homo sapiens) (Q00987 whole entry, looked up): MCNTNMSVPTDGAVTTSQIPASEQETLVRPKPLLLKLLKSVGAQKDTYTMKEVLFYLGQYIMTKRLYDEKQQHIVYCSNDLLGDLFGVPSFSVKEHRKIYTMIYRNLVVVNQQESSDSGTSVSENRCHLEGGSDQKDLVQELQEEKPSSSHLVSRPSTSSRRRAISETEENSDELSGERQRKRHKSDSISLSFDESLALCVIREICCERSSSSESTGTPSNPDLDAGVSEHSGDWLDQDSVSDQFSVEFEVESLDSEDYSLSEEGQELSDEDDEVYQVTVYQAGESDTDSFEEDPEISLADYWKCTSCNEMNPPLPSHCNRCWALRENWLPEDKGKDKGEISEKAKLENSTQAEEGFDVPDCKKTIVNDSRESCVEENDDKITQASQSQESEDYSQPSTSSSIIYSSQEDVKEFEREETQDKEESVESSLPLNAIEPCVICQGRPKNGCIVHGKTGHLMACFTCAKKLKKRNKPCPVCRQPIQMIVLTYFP
Outline: (§3)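 Treated HCT116 cells lysed on ice in RIPA buffer with 1% protease inhibitor cocktail. Lysates cleared at 13000 g for 20 min at 4 °C and protein measured by BCA. Equal protein amounts run on SDS-PAGE, transferred to PVDF and probed with primary then HRP secondary antibodies. Bands detected by enhanced chemiluminescence; 24 h treatment.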

HCT-116 [23] = test: Cell cycle arrest in human HCT116 cells assessed as accumulation at S phase at 10 uM after 48 hrs by propidium iodide staining-based flow cytometric method (reference value: 34.83%); assay type: functional
BGC-823 = test: Antiproliferative activity against human BGC823 cells after 48 hrs by MTT assay; assay type: functional, cell-based; settings: BGC-823, 48 h; outline: as §1
[24] = target: E3 ubiquitin-protein ligase Mdm2 (Homo sapiens) (UniProt Q00987); test: Inhibition of MDM2-mediated p53 degradation in human HCT116 cells assessed as increase in p53 levels at 7.5 to 12.5 uM after 24 hrs by Western blot method; assay type: cell-based; outline: as §3
HCT-116 [25] = test: Induction of apoptosis in human HCT116 cells assessed as late apoptotic cells at 7.5 uM after 48 hrs by annexin V-FITC/propidium iodide staining-based flow cytometric method (reference value: 1.06%); assay type: functional
HCT-116 [26] = test: Induction of apoptosis in human HCT116 cells assessed as late apoptotic cells at 10 uM after 48 hrs by annexin V-FITC/propidium iodide staining-based flow cytometric method (reference value: 1.06%); assay type: functional

- IC50 (A549): 18.3 µM
- IC50 (CT26): 9.5 µM
- IC50 (NCI-H1299): > 30 µM
- IC50 (HCT-116 [21]): 8.6 µM
- inhibition [22]: Active
- IC50 (BGC-823): > 30 µM
- inhibition [24]: Active
Structure (SMILES): C[C@@H]1Oc2ccc3ccccc3c2[C@@H]2[C@@H]1C=C(C=O)[C@@H](C)[C@]21C(=O)Nc2ccccc21
- inhibition at 30 µM (A2780S [1]): 83.8 to 85.1%
- Activity (HCT-116 [2]): 17.98%
- Activity (HCT-116 [3]): 4.19%
- Activity (HCT-116 [4]): 32.56%
- Activity (HCT-116 [5]): 2.46%
- Activity (HCT-116 [6]): 18.42%
- viability at 10 µM (HCT-116 [7]): 76.1%
- Activity (HCT-116 [8]): 2.21%
- Activity (HCT-116 [9]): 2.82%
- inhibition at 3.75 µM (A2780S [10]): 17.7 to 24.1%
- Activity (HCT-116 [11]): 37.03%
- viability at 7.5 µM (HCT-116 [12]): 91.7%
- viability at 12.5 µM (HCT-116 [13]): 46.6%
- Activity (HCT-116 [14]): 27.48%
- Activity (HCT-116 [15]): 11.32%
- Activity (HCT-116 [16]): 2.02%
- inhibition at 15 µM (A2780S [17]): 61.7 to 72.4%
- viability at 10 µM (HCT-116 [18]): 61.5%
- Activity (HCT-116 [19]): 10.13%
- Activity (HCT-116 [20]): 4.71%
- Activity (HCT-116 [23]): 18.5%
- Activity (HCT-116 [25]): 2.09%
- Activity (HCT-116 [26]): 8.18%
